According to paper PMC7003739 (Clinical Pharmacology in Drug Development, 2019):
Marks after values point to notes of the source that are not given here.

Key:
[1] = Plasma PK after single and multiple doses; assay type: in vivo, human; conditions: Japanese, Cohort B; for AUCτ, arithmetic mean (SD) / AUCτ, geometric mean (%CV): τ 12 hours
Safety and tolerability = assay type: in vivo, human
Summary of the method: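 Healthy Japanese volunteers (Cohort B) were randomised 3:1 to a single oral 15 mg test compound dose or matching placebo on day 1, then 15 mg BID for 5 days (single dose on the last day) or placebo. Adverse events (intensity and treatment relatedness), clinical observations and vital signs were monitored throughout. ECG was done at specified post-dose times. Physical examination was on day 0 and 72 h after the final dose.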

Urinary PK = assay type: in vivo, human; conditions: for Ae6, arithmetic mean (SD) / Ae12, arithmetic mean (SD) / Ae24%, arithmetic mean (SD) / CLR, arithmetic mean (SD) / CLR, geometric mean (%CV) / CLR, median: Cohort A
[2] = humans; cited from earlier work
[3] = 15 mg BID over 14 days, healthy volunteers; cited from earlier work
[4] = Plasma PK after single oral doses; assay type: in vivo, human; conditions: for AUCinf, arithmetic mean (SD) / AUCinf, geometric mean (%CV) / Cmax, arithmetic mean (SD) / Cmax, geometric mean (%CV) / tmax, median (range) / t½, arithmetic mean (SD): n=6; for tmax, J‐W difference of median: Japanese‐Western
Summary of the method: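 Healthy Japanese and Western volunteers took single oral doses of 1, 5 and 30 mg or placebo with 240 mL water on days 1, 4 and 7, with a 2-day washout. Heparinized blood was taken predose and at 0.25–48 h, centrifuged within 30 min at 4°C, and the plasma frozen at –20°C. Assay was LC-MS/MS (0.100–350 ng/mL), with values below the quantification limit set to zero. Japanese/Western geometric mean ratios came from log-scale ANOVA.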

[5] = day 8 multiple dose 15 mg BID for 5 days, n=6
[6] = Cohort B Japanese, 15 mg BID, N=6
[7] = Japanese, Cohort B, single 15 mg dose
[8] = Japanese, single oral 1 mg, n=6
[9] = Japanese, single oral 5 mg, n=5
[10] = Japanese, single oral 5 mg, n=6
[11] = Japanese, single oral 30 mg, n=6
[12] = Western, single oral 30 mg, n=6
[13] = Japanese, single oral 1 mg, Cohort A
[14] = Japanese, single oral 5 mg, Cohort A
[15] = Japanese, single oral 30 mg, Cohort A
[16] = Western, single oral 1 mg, Cohort A
[17] = Western, single oral 5 mg, Cohort A
[18] = Western, single oral 30 mg, Cohort A

C[C@@H]1CCN(C(=O)CC#N)C[C@@H]1N(C)c1ncnc2[nH]ccc12 [tofacitinib]
drug accumulation upon repeat dosing ([1]; 15 mg BID): negligible drug accumulation
time to steady state plasma concentration ([1]; 15 mg BID for 5 days): ≤ 24 h
AUCinf, arithmetic mean (SD) ([1]; day 1 single dose 15 mg, n=6): 417 (133) ng ⋅ h/mL
AUCinf, geometric mean (%CV) ([1]; day 1 single dose 15 mg, n=6): 399 (32) ng ⋅ h/mL
Cmax, arithmetic mean (SD) ([1]; day 1 single dose 15 mg, n=6): 149 (50.6) ng/mL
Cmax, geometric mean (%CV) ([1]; day 1 single dose 15 mg, n=6): 141 (34) ng/mL
tmax, median (range) ([1]; day 1 single dose 15 mg, n=6): 0.75 (0.50‐1.00) h
t½, arithmetic mean (SD) ([1]; day 1 single dose 15 mg, n=6): 3.14 (0.672) h
AUCτ, arithmetic mean (SD) ([1]; day 1 single dose 15 mg, n=6): 403 (128) ng ⋅ h/mL
AUCτ, geometric mean (%CV) ([1]; day 1 single dose 15 mg, n=6): 387 (32) ng ⋅ h/mL
Cmax, arithmetic mean (SD) [1, 5]: 143 (45.9) ng/mL
Cmax, geometric mean (%CV) [1, 5]: 136 (32) ng/mL
tmax, median (range) [1, 5]: 0.75 (0.50‐1.00) h
t½, arithmetic mean (SD) [1, 5]: 3.28 (0.544) h
AUCτ, arithmetic mean (SD) [1, 5]: 457 (116) ng ⋅ h/mL
AUCτ, geometric mean (%CV) [1, 5]: 445 (25) ng ⋅ h/mL
Constipation, n (all causality) (Safety and tolerability; [6]): 1
Hunger, n (all causality) (Safety and tolerability; [6]): 2
Skin irritation, n (all causality) (Safety and tolerability; [6]): 1
adverse events of moderate intensity: skin irritation, events (Safety and tolerability; Cohort B, single dose 15 mg, not considered related to study treatment): 1
renal function (individual creatinine levels) following repeat administration (Safety and tolerability; Japanese, Cohort B, 15 mg BID): renal function remained unaffected
changes in vital signs or ECG measurements (Safety and tolerability; whole study): no clinically significant changes
clinically significant laboratory abnormalities (Safety and tolerability; whole study): no volunteers had clinically significant laboratory abnormalities
serious adverse events or deaths (Safety and tolerability; whole study, Cohorts A and B): No serious adverse events or deaths were reported
CLR reduction after multiple‐dose vs single‐dose administration, average (Urinary PK; Japanese, Cohort B, 15 mg): 24%
CLR, geometric mean [SD] (Urinary PK; Japanese, Cohort B, multiple dose 15 mg BID): 120 mL/min
Ae24%, arithmetic mean (SD) percentage of unchanged tofacitinib excreted in urine 24 hours after dose (Urinary PK; [7]): 27.1%
CLR, geometric mean [SD] (Urinary PK; [7]): 158 mL/min
Mean CLR decrease with increasing dose (Urinary PK; Japanese, single doses 1 to 30 mg (162 to 148 mL/min)): 8.6%
Ae6, arithmetic mean (SD) (Urinary PK; [8]): 0.191 (0.0469) mg
Ae12, arithmetic mean (SD) (Urinary PK; [8]): 0.215 (0.0527) mg
Ae24%, arithmetic mean (SD) (Urinary PK; [8]): 22.0%
CLR, arithmetic mean (SD) (Urinary PK; [8]): 166 (45.2) mL/min
CLR, geometric mean (%CV) (Urinary PK; [8]): 162 (27) mL/min
CLR, median (Urinary PK; [8]): 144 mL/min
Ae24%, arithmetic mean (SD) (Urinary PK; Japanese, single oral 1 mg, n=6, listed as Tofacitinib): 22.0 (5.34) %
Ae12, arithmetic mean (SD) (Urinary PK; [9]): 0.995 ^c (0.367) mg
Ae24%, arithmetic mean (SD) (Urinary PK; [9]): 20.4%
CLR, geometric mean (%CV) (Urinary PK; [9]): 134 ^c (25) mL/min
Ae24%, arithmetic mean (SD) (Urinary PK; Japanese, single oral 5 mg, n=5, listed as Tofacitinib): 20.4 ^c (7.51) %
Ae6, arithmetic mean (SD) (Urinary PK; [10]): 0.890 (0.327) mg
CLR, arithmetic mean (SD) (Urinary PK; [10]): 137 (33.8) mL/min
CLR, median (Urinary PK; [10]): 136 mL/min
Ae6, arithmetic mean (SD) (Urinary PK; [11]): 5.59 (0.832) mg
Ae12, arithmetic mean (SD) (Urinary PK; [11]): 6.46 (0.791) mg
Ae24%, arithmetic mean (SD) (Urinary PK; [11]): 22.5%
CLR, arithmetic mean (SD) (Urinary PK; [11]): 153 (41.8) mL/min
CLR, geometric mean (%CV) (Urinary PK; [11]): 148 (27) mL/min
CLR, median (Urinary PK; [11]): 149 mL/min
Ae24%, arithmetic mean (SD) (Urinary PK; Japanese, single oral 30 mg, n=6, listed as Tofacitinib): 22.5 (3.00) %
Mean CLR decrease with increasing dose (Urinary PK; Western, single doses 1 to 30 mg (160 to 124 mL/min)): 22.5%
Ae24%, arithmetic mean (SD) (Urinary PK; Western, single oral 1 mg, n=5): 21.2%
CLR, geometric mean (%CV) (Urinary PK; Western, single oral 1 mg, n=5): 160 ^c (11) mL/min
Ae24%, arithmetic mean (SD) (Urinary PK; Western, single oral 1 mg, n=5, listed as Tofacitinib): 21.2 ^c (0.865) %
Ae6, arithmetic mean (SD) (Urinary PK; Western, single oral 1 mg, n=6): 0.169 (0.0128) mg
Ae12, arithmetic mean (SD) (Urinary PK; Western, single oral 1 mg, n=6): 0.199 (0.0127) mg
CLR, arithmetic mean (SD) (Urinary PK; Western, single oral 1 mg, n=6): 161 (17.7) mL/min
CLR, median (Urinary PK; Western, single oral 1 mg, n=6): 158 mL/min
Ae12, arithmetic mean (SD) (Urinary PK; Western, single oral 5 mg, n=5): 0.919 ^c (0.265) mg
Ae24%, arithmetic mean (SD) (Urinary PK; Western, single oral 5 mg, n=5): 19.9%
CLR, geometric mean (%CV) (Urinary PK; Western, single oral 5 mg, n=5): 136 ^c (29) mL/min
Ae24%, arithmetic mean (SD) (Urinary PK; Western, single oral 5 mg, n=5, listed as Tofacitinib): 19.9 ^c (5.15) %
Ae6, arithmetic mean (SD) (Urinary PK; Western, single oral 5 mg, n=6): 0.744 (0.224) mg
CLR, arithmetic mean (SD) (Urinary PK; Western, single oral 5 mg, n=6): 141 (40.6) mL/min
CLR, median (Urinary PK; Western, single oral 5 mg, n=6): 148 mL/min
Ae6, arithmetic mean (SD) (Urinary PK; [12]): 4.15 (1.11) mg
Ae12, arithmetic mean (SD) (Urinary PK; [12]): 5.63 (1.28) mg
Ae24%, arithmetic mean (SD) (Urinary PK; [12]): 19.8%
CLR, arithmetic mean (SD) (Urinary PK; [12]): 127 (30.1) mL/min
CLR, geometric mean (%CV) (Urinary PK; [12]): 124 (24) mL/min
CLR, median (Urinary PK; [12]): 127 mL/min
Ae24%, arithmetic mean (SD) (Urinary PK; Western, single oral 30 mg, n=6, listed as Tofacitinib): 19.8 (4.11) %
percentage of unchanged tofacitinib excreted in urine (Urinary PK; over 24 hours after single‐dose administration, across doses and ethnicities): approximately 20%
contribution of renal clearance to clearance [2]: approximately 30%
effect on glomerular filtration rate [3]: did not alter the glomerular filtration rate
differences in systemic exposure (Cmax, AUCinf) between Japanese and Western volunteers ([4]; 1, 5, 30 mg single doses, analysis of variance): No significant differences
AUCinf, arithmetic mean (SD) [4, 13]: 22.8 (6.37) ng ⋅ h/mL
AUCinf, geometric mean (%CV) [4, 13]: 22.0 (28) ng ⋅ h/mL
Cmax, arithmetic mean (SD) [4, 13]: 7.38 (1.05) ng/mL
Cmax, geometric mean (%CV) [4, 13]: 7.32 (14) ng/mL
tmax, median (range) [4, 13]: 0.75 (0.50‐2.00) h
t½, arithmetic mean (SD) [4, 13]: 1.96 (0.240) h
AUCinf, arithmetic mean (SD) [4, 14]: 114 (25.5) ng ⋅ h/mL
AUCinf, geometric mean (%CV) [4, 14]: 111 (22) ng ⋅ h/mL
Cmax, arithmetic mean (SD) [4, 14]: 43.1 (15.0) ng/mL
Cmax, geometric mean (%CV) [4, 14]: 41.3 (35) ng/mL
tmax, median (range) [4, 14]: 0.50 (0.50‐1.00) h
t½, arithmetic mean (SD) [4, 14]: 2.49 (0.570) h
AUCinf, arithmetic mean (SD) [4, 15]: 775 (203) ng ⋅ h/mL
AUCinf, geometric mean (%CV) [4, 15]: 754 (26) ng ⋅ h/mL
Cmax, arithmetic mean (SD) [4, 15]: 324 (82.7) ng/mL
Cmax, geometric mean (%CV) [4, 15]: 315 (25) ng/mL
tmax, median (range) [4, 15]: 0.50 (0.50‐1.00) h
t½, arithmetic mean (SD) [4, 15]: 3.14 (0.497) h
tmax, J‐W difference of median ([4]; single oral 1 mg, Cohort A): 0.00 h
tmax, J‐W difference of median ([4]; single oral 5 mg, Cohort A): 0.00 h
tmax, J‐W difference of median ([4]; single oral 30 mg, Cohort A): 0.00 h
AUCinf, arithmetic mean (SD) [4, 16]: 22.9 (2.52) ng ⋅ h/mL
AUCinf, geometric mean (%CV) [4, 16]: 22.8 (11) ng ⋅ h/mL
Cmax, arithmetic mean (SD) [4, 16]: 7.53 (1.69) ng/mL
Cmax, geometric mean (%CV) [4, 16]: 7.36 (22) ng/mL
tmax, median (range) [4, 16]: 0.75 (0.50‐1.00) h
t½, arithmetic mean (SD) [4, 16]: 2.14 (0.210) h
AUCinf, arithmetic mean (SD) [4, 17]: 120 (16.8) ng ⋅ h/mL
AUCinf, geometric mean (%CV) [4, 17]: 119 (14) ng ⋅ h/mL
Cmax, arithmetic mean (SD) [4, 17]: 36.0 (9.78) ng/mL
Cmax, geometric mean (%CV) [4, 17]: 34.9 (27) ng/mL
tmax, median (range) [4, 17]: 0.50 (0.50‐2.00) h
t½, arithmetic mean (SD) [4, 17]: 2.85 (0.691) h
AUCinf, arithmetic mean (SD) [4, 18]: 797 (131) ng ⋅ h/mL
AUCinf, geometric mean (%CV) [4, 18]: 788 (16) ng ⋅ h/mL
Cmax, arithmetic mean (SD) [4, 18]: 269 (47.9) ng/mL
Cmax, geometric mean (%CV) [4, 18]: 265 (18) ng/mL
tmax, median (range) [4, 18]: 0.50 (0.50‐1.00) h
t½, arithmetic mean (SD) [4, 18]: 3.50 (0.349) h
geometric mean Cmax in Japanese higher than in Western volunteers ([4]; single 5 and 30 mg doses, Cohort A): approximately 19%
increase of systemic exposure with dose ([4]; single oral doses 1, 5, 30 mg): approximately dose‐proportional
